In publication PMC9909794 (ACS Omega, 2023):

Tests used:
[1] = test system: human dermal fibroblasts (HDFs); assay: Cell adhesion assay on peptide-BSA-coated plates, HDFs; assay type: cell-based; conditions: peptides conjugated at 0.125 μM and 1 μM; 5 × 10^3 cells/well; 1 h
In short: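 HDFs grown in DMEM with 10% FBS and penicillin/streptomycin, detached with 0.05% trypsin–EDTA, and suspended in 0.1% BSA/DMEM. Plates coated with Mal-BSA (10 μg/mL in water; 30 min, 37 °C), then Cys-PPP-spacer amide peptides in 100 mM HEPES pH 7 for 2 h. After 1 h adhesion, cells fixed and stained with crystal violet. Counts averaged over nine 0.77 mm2 fields; mean ± SE, three independent experiments.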

integrin αvβ3 = conditions: cited from earlier work
integrin αvβ5 = conditions: cited from earlier work

| Substance | Effect of the X3 amino acid on cell adhesion activity, HDFs [1] | Affinity for integrin αvβ3 relative to linear RGD peptides (integrin αvβ3) | Affinity for integrin αvβ5 relative to linear RGD peptides (integrin αvβ5) |
| --- | --- | --- | --- |
| CPPP-RGDNYI | negligible | – | – |
| CPPP-RGDNYP | negligible | – | – |
| c(RGDf(NMe)V) [cilengitide] | – | much higher affinity | much higher affinity |
